Drawing on ChEMBL document CHEMBL1255555, “Parallel synthesis and anti-inflammatory activity of cyclic peptides cyclosquamosin D and Met-cherimolacyclopeptide B and their analogs” (2010), this text covers Activity for 5 compounds.

Calls of active or inactive are those of the source. The calls are words filed in the database; no cut-off is given here. Residues, ends and D or L forms follow the SMILES beside them.

The test system of assay [1] is J774.A1. The assay can be described thus: Antiinflammatory activity in mouse J774A1 cells assessed as inhibition of LPS-stimulated TNFalpha stimulation after 4 hrs by ELISA. The assay is classed as functional, cell-based. A digest of the protocol:
(§1)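 Murine macrophage J774A.1 cells in RPMI1640 with 10% heat-inactivated FBS, glutamine, pyruvate, nonessential amino acids, HEPES and 2-mercaptoethanol. Peptides, dissolved in DMSO, added for 1 h at 37 °C before LPS (0.1 µg/mL) for a further 4 or 6 h. IL-6 or TNF-α in supernatant measured by sandwich ELISA: biotinylated detection antibody, avidin-HRP, ABTS substrate, OD 405 nm.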
For orientation: ELISA stands for enzyme-linked immunosorbent assay.

The subject of assay [2] is J774.A1. The assay can be described thus: Antiinflammatory activity in mouse J774A1 cells assessed as inhibition of LPS-stimulated IL6 stimulation after 4 hrs by ELISA. The assay is classed as functional. The method in brief:
as §1

Regarding `CC[C@@H](C)[C@@H]1NC(=O)[C@@H]2CCCN2C(=O)[C@H](CC(C)C)NC(=O)[C@H](C)NC(=O)CNC(=O)[C@H]([C@@H](C)O)NC(=O)[C@H](CCC(N)=O)NC(=O)[C@@H]2CCCN2C1=O`, the result in the assay with J774.A1 [1] and in the assay on J774.A1 [2] was Active.

Take `CC(C)C[C@@H]1NC(=O)[C@H](C(C)C)NC(=O)CNC(=O)[C@H](C)NC(=O)[C@@H]2CCCN2C(=O)[C@H](Cc2ccc(O)cc2)NC(=O)[C@H](Cc2ccc(O)cc2)NC(=O)[C@H](CO)NC1=O` (cyclo(AGVLSYYP)): the result with J774.A1 [1] and with J774.A1 [2] was Active.

In the case of `CC[C@H](C)[C@@H]1NC(=O)[C@@H]2CCCN2C(=O)[C@H](CC(C)C)NC(=O)[C@H](CCSC)NC(=O)[C@H](C)NC(=O)[C@H]([C@@H](C)O)NC(=O)[C@H](CCC(N)=O)NC(=O)[C@@H]2CCCN2C1=O` (cyclo(AMLPIPQT)), the outcome with J774.A1 [1] and with J774.A1 [2] was Active.

For the compound `CC(C)C[C@@H]1NC(=O)[C@H](C(C)C)NC(=O)[C@H](C)NC(=O)CNC(=O)[C@@H]2CCCN2C(=O)[C@H](Cc2ccc(O)cc2)NC(=O)[C@H](Cc2ccc(O)cc2)NC(=O)[C@H](CO)NC1=O` (cyclo(AVLSYYPG)), the outcome in the assay with J774.A1 [2] was Active.

For `COc1ccc(C[C@@H]2NC(=O)[C@H](Cc3ccc(O)cc3)NC(=O)[C@H](CO)NC(=O)[C@H](CC(C)C)NC(=O)[C@H](C(C)C)NC(=O)CNC(=O)CNC(=O)[C@@H]3CCCN3C2=O)cc1` (cyclo(GGVLSYY(Me)P)), the outcome with J774.A1 [1] was inactive. Further, the result in the assay with J774.A1 [2] was Active. In addition, the Activity with J774.A1 [2] (record 2) is on record as 25%.
